Source: ChEMBL document CHEMBL4428053, “Application of a Parallel Synthetic Strategy in the Discovery of Biaryl Acyl Sulfonamides as Efficient and Selective NaV1.7 Inhibitors” (J Med Chem, 2016)

How the values were obtained:
[1] = molecular target: T1, Sodium channel protein type 9 subunit alpha (Homo sapiens, UniProt Q15858); assay: Inhibition of human Nav1.7 expressed in HEK293 cells incubated for 3 to 5 mins at -125 mV holding potential by electrophysiology assay; assay type: cell-based
Target sequence in this assay (Q15858 whole entry): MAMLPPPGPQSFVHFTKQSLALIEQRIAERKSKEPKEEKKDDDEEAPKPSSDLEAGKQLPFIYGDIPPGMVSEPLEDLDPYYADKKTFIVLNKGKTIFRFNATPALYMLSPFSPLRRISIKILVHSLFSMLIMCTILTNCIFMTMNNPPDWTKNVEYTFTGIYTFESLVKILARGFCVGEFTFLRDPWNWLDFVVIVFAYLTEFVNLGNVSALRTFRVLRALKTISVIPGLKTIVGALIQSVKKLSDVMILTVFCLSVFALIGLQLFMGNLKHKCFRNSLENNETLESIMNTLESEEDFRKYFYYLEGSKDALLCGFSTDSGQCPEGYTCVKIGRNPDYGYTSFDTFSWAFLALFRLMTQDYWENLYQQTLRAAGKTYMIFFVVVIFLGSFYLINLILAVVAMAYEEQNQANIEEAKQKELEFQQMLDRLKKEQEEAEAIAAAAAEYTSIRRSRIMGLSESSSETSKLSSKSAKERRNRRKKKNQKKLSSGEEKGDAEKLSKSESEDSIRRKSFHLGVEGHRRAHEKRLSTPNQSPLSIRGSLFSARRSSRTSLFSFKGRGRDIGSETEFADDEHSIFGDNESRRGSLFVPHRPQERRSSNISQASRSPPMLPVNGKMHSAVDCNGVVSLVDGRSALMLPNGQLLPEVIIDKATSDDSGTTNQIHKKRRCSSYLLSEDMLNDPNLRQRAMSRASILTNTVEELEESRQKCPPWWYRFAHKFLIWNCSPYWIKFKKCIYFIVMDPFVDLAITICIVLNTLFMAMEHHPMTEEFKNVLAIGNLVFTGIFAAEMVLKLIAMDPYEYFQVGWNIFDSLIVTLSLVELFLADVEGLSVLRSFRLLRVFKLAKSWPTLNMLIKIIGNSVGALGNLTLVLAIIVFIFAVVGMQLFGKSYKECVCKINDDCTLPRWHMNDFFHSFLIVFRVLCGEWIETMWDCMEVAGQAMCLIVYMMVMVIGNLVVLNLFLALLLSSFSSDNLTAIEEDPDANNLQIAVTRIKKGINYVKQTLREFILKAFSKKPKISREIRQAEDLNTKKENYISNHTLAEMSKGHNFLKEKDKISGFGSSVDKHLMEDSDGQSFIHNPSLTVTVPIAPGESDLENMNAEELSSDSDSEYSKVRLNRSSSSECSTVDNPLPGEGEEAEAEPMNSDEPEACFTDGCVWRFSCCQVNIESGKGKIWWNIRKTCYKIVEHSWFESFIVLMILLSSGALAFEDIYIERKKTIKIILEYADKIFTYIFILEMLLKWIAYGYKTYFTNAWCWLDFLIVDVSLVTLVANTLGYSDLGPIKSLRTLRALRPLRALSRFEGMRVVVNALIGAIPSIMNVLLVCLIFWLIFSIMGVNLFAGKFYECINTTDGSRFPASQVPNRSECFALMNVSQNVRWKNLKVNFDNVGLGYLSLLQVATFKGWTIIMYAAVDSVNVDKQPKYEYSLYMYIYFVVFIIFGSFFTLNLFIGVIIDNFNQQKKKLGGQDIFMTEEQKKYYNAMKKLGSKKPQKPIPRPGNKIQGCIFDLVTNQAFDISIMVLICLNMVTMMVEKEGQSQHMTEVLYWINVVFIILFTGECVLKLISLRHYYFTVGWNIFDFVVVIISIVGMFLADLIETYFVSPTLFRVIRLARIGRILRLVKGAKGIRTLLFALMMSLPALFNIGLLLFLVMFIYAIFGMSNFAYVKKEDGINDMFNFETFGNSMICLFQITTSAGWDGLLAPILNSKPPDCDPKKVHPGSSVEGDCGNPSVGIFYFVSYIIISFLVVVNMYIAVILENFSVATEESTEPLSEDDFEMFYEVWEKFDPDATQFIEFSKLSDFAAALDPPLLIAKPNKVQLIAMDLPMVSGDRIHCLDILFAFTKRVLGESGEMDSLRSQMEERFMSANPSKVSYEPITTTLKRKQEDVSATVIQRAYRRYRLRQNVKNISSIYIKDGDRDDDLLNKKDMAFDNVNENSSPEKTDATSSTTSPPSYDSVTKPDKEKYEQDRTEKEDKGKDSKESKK

in vitro [2] = conditions: human, liver microsomes
in vitro [3] = conditions: rat, liver microsomes
[4] = molecular target: T1, Sodium channel protein type 9 subunit alpha; assay: Inhibition of human Nav1.7 expressed in HEK293 cells at 5 uM incubated for 3 to 5 mins at -125 mV holding potential by electrophysiology assay relative to control; assay type: cell-based
Target sequence in this assay (Q15858 whole entry, looked up): as the sequence (Q15858 whole entry) above

[5] = molecular target: Sodium channel protein type 5 subunit alpha (Homo sapiens, UniProt Q14524); assay: Inhibition of human Nav1.5 expressed in HEK293 cells incubated for 3 to 5 mins at -50 mV holding potential by electrophysiology assay; assay type: cell-based
[6] = molecular target: Voltage-gated inwardly rectifying potassium channel KCNH2 (Homo sapiens, UniProt Q12809)
Chain of Voltage-gated inwardly rectifying potassium channel KCNH2 (Q12809 whole entry): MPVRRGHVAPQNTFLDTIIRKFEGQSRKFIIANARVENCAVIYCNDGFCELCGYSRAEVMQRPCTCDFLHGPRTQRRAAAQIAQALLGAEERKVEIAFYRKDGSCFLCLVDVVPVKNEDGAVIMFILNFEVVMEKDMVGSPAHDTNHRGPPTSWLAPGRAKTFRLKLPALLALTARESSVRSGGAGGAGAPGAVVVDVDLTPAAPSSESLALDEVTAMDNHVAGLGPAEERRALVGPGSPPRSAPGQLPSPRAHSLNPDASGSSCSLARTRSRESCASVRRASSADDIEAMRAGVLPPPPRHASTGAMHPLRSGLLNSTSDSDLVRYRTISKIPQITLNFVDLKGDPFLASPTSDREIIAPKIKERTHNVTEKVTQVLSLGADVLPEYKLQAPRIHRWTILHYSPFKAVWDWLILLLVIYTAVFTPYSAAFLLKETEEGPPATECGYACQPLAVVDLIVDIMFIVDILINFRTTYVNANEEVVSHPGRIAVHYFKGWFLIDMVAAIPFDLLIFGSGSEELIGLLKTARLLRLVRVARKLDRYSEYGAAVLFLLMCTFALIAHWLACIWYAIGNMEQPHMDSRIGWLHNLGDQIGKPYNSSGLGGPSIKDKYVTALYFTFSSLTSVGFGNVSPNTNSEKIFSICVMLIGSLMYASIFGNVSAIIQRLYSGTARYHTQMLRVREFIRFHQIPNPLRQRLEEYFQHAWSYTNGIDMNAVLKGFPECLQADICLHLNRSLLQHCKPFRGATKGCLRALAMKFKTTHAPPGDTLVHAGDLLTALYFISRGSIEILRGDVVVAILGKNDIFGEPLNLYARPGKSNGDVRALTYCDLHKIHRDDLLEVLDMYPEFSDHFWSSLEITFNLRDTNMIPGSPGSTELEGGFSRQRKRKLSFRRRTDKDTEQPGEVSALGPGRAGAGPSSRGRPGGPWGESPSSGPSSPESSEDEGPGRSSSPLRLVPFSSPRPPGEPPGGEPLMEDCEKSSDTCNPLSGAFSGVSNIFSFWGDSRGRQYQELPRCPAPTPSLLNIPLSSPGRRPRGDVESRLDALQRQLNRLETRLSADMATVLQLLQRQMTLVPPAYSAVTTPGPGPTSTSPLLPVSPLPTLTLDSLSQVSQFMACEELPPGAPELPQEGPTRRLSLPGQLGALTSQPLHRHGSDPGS

Cytochrome P450 3A4 [7] = molecular target: T2, Cytochrome P450 3A4 (Homo sapiens, UniProt P08684)
T2 sequence (P08684 whole entry): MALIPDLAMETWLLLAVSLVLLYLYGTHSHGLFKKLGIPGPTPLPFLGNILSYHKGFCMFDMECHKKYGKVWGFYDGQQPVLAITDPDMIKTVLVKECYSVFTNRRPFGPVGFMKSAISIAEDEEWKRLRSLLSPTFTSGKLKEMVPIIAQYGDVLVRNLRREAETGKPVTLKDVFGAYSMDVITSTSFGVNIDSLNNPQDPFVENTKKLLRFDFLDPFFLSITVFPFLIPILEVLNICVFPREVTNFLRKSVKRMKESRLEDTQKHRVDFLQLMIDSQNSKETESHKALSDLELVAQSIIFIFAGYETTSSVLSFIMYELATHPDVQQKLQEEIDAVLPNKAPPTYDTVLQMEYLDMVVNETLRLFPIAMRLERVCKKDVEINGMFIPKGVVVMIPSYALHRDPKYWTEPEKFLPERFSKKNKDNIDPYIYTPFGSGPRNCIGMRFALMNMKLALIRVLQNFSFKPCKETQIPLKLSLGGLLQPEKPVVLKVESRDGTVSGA

Cytochrome P450 2D6 [8] = molecular target: T3, Cytochrome P450 2D6 (Homo sapiens, UniProt P10635)
T3 sequence (P10635 whole entry): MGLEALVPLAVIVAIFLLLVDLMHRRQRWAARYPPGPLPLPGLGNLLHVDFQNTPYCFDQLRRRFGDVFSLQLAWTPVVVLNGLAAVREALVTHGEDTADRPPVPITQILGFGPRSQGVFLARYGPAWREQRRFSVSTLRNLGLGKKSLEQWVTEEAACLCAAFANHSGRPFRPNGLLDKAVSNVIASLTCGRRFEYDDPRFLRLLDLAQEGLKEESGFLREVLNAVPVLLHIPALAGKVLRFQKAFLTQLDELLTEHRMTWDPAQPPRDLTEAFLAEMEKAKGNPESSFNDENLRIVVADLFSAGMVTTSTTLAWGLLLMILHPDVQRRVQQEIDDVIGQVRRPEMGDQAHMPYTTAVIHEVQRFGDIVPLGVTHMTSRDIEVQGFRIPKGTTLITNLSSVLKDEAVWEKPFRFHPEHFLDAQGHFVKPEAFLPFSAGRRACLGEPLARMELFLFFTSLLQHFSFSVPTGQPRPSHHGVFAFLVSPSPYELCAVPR

Cytochrome P450 2C9 [9] = molecular target: T4, Cytochrome P450 2C9 (Homo sapiens, UniProt P11712)
T4 sequence (P11712 whole entry): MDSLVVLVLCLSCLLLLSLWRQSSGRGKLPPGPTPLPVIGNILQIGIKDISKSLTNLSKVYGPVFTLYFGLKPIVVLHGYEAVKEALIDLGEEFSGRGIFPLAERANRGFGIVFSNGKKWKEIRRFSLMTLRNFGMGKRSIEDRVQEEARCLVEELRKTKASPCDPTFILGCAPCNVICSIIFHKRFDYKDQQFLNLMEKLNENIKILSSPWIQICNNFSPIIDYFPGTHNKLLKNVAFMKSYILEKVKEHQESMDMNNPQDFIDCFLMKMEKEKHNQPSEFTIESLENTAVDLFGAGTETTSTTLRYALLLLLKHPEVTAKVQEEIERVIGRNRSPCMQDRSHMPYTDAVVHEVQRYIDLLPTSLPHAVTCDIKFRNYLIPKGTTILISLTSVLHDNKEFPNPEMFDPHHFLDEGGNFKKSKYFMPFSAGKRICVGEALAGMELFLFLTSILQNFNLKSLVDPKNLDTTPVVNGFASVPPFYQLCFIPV

Cytochrome P450 3A4 [10] = molecular target: T2, Cytochrome P450 3A4; remark: listed apart in the source
Cytochrome P450 2D6 [11] = molecular target: T3, Cytochrome P450 2D6; remark: listed apart in the source
Cytochrome P450 2C9 [12] = molecular target: T4, Cytochrome P450 2C9; remark: listed apart in the source
[13] = Clearance in Harlan rat at 1 mg/kg, iv by LC-MS/MS analysis; assay type: ADME, organism-based; conditions: in vivo
Method in brief: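 Male fed rats. The IV dose was given in 100% DMSO. The oral dose was given in 1% Tween 80, 2% HPMC, 97% water/NaOH (pH 8.5).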

[14] = Protein binding in rat plasma at 5 uM after 45 mins by LC-MS/MS analysis; assay type: ADME, cell-free; conditions: read-out: PPB
Homo sapiens = species on record: Homo sapiens; assay: Selectivity ratio of IC50 for human Nav1.5 expressed in HEK293 cells to human Nav1.7 expressed in HEK293 cells; assay type: cell-based
Method in brief: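 IC50s come from PatchXpress automated electrophysiology, and the ratio divides the hNav1.5 IC50 by the hNav1.7 IC50. For hNav1.7, cells were held at a voltage giving 20-50% channel inactivation. For hNav1.5, cells were held at -50 mV on the same platform.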

IC50 [1] [µM] | microsomal CLint at 1 µM (in vitro [2]) [µL/min/mg] | microsomal CLint at 1 µM (in vitro [3]) [µL/min/mg] | SMILES | IC50 [5] [µM] | also measured
0.062 | 110 | < 14 | COc1cc(C(=O)NS(C)(=O)=O)c(F)cc1-c1cnc(OCC2(C)CC2)c(Cl)c1 |  | 
0.29 | 30 | 16.5 | CC(C)COc1ncc(-c2ccc(C(=O)NS(C)(=O)=O)cc2Cl)cc1Cl |  | 
0.35 | 44 | 32 | COc1cc(C(=O)NS(C)(=O)=O)ccc1-c1cnc(OCC(C)C)c(Cl)c1 | > 30 | 
0.109 | < 14 | < 14 | COc1cc(C(=O)NS(C)(=O)=O)ccc1-c1cnc(OCc2ccc(Cl)cc2)c(Cl)c1 | 21 | 
0.55 | 102 | 17 | COc1cc(C(=O)NS(C)(=O)=O)ccc1-c1cnc(OC2CCC2)c(Cl)c1 | 17.8 | 
0.15 | < 14 | < 14 | COc1cc(C(=O)NS(C)(=O)=O)ccc1-c1cnc(Oc2cc(Cl)cnc2OC)c(Cl)c1 | 11.6 | 
0.53 | 47 | 22 | CC(C)COc1ncc(-c2cc(F)c(C(=O)NS(C)(=O)=O)cc2F)cc1Cl | > 30 | Ki [6]: > 30 µM; IC50 (Cytochrome P450 3A4 [7]): > 50 µM; IC50 (Cytochrome P450 2D6 [8]): > 50 µM; IC50 (Cytochrome P450 2C9 [9]): 34.1 µM; IC50 (Cytochrome P450 3A4 [10]): 48.6 µM; IC50 (Cytochrome P450 2D6 [11]): > 50 µM; IC50 (Cytochrome P450 2C9 [12]): 34.7 µM
3.04 | < 14 | 28 | CC(C)COc1ncc(-c2ccc(C(=O)NS(C)(=O)=O)c(F)c2)cc1Cl | 18 | 
> 42 | 22 | < 14 | Cc1cc(-c2cnc(OCC(C)C)c(Cl)c2)ccc1C(=O)NS(C)(=O)=O |  | 
10.6 | 18 | 18 | CC(C)COc1ncc(-c2ncc(C(=O)NS(C)(=O)=O)cc2F)cc1Cl |  | 
2.54 |  |  | CS(=O)(=O)NC(=O)c1cc(F)c(-c2ccc(Cl)c(Cl)c2)cc1F | > 42 | Ki [6]: > 30 µM

The next lines start with the compound.

SMILES | IC50 [1] [µM] | microsomal CLint at 1 µM (in vitro [2]) [µL/min/mg] | microsomal CLint at 1 µM (in vitro [3]) [µL/min/mg] | IC50 [5] [µM] | also measured
CS(=O)(=O)NC(=O)Cc1ccc(Cl)c(Cl)c1 |  |  |  |  | inhibition [4]: < 5%
COc1cc(C(=O)NS(C)(=O)=O)ccc1-c1cnc(Oc2cc(Cl)cc(Cl)c2)c(C(F)(F)F)c1 | 0.028 | < 14 | < 14 | 2.35 | 
CS(=O)(=O)NC(=O)c1cc(F)c(COc2ccc(Cl)c(Cl)c2)cc1F |  |  |  |  | Ki [6]: > 30 µM
CC(C)COc1ncc(-c2ccc(C(=O)NS(C)(=O)=O)cc2C2=CCOC2)cc1Cl | 0.26 | > 399 | < 14 | > 42 | 
COc1cc(C(=O)NS(C)(=O)=O)ccc1-c1cnc(Oc2cc(Cl)cc(Cl)c2)c(Cl)c1 | 0.036 | < 14 | < 14 | 6 | clearance [13]: 9.33 to 12.2 mL/min/kg; fraction unbound at 0.75 h, 5 µM [14]: < 0.001
COc1cc(C(=O)NS(C)(=O)=O)ccc1-c1cnc(Oc2cc(Cl)cc(Cl)c2)c(C(F)F)c1 |  | < 14 | < 14 | 18.8 | 
Cc1nn(-c2ccc(Cl)c(Cl)c2)c(C)c1C(=O)NS(C)(=O)=O |  |  |  |  | inhibition [4]: < 5%
CS(=O)(=O)NC(=O)c1cc(-c2ccc(Cl)c(Cl)c2)[nH]n1 |  |  |  |  | inhibition [4]: < 5%
CC(C)(C)OC(=O)N[C@@H](CC(=O)NS(C)(=O)=O)Cc1ccc(Cl)c(Cl)c1 |  |  |  |  | inhibition [4]: < 5%
CC(C)COc1ncc(-c2ccc(C(=O)NS(C)(=O)=O)cc2C(F)(F)F)cc1Cl | 0.27 | > 399 | < 14 | 3.1 | 
CC(C)COc1ncc(-c2ccc(C(=O)NS(C)(=O)=O)cc2)cc1Cl | 1.19 | 14 | < 14 |  | 
COc1cc(C(=O)NS(C)(=O)=O)ccc1-c1cnc(N2CCC[C@H]2C(C)C)c(Cl)c1 |  | 385 | 40 | 2.5 | 
CC(C)COc1ncc(-c2ccc(C(=O)NS(C)(=O)=O)cc2C(=O)N(C)C)cc1Cl | > 42 | 19 | < 14 |  | 
CS(=O)(=O)NC(=O)CNC(=O)c1ccc(Cl)c(Cl)c1 |  |  |  |  | inhibition [4]: < 5%
CS(=O)(=O)NC(=O)c1ccc2c(Oc3ccc(Cl)c(C(F)(F)F)c3)nccc2c1 | 0.28 |  |  | 14.4 | Ratio IC50 (Homo sapiens): > 40; Ki [6]: > 30 µM
CC(C)COc1ncc(Oc2nccc3cc(C(=O)NS(C)(=O)=O)ccc23)cc1Cl | 0.2 |  |  |  | 
CS(=O)(=O)NC(=O)c1cc(-c2ccc(Cl)c(Cl)c2)nc2ccccc12 |  |  |  |  | inhibition [4]: < 5%
